The record followed here is ChEMBL document CHEMBL4342468, “Evolution of a 4-Benzyloxy-benzylamino Chemotype to Provide Efficacious, Potent, and Isoform Selective PPARα Agonists as Leads for Retinal Disorders” (J Med Chem, 2020).

pEC50: −log10 of the molar value.

Data set [1] is described as follows: Stability in Sprague Dawley rat pooled liver microsomes preincubated for 5 mins prior to addition of NADPH-regenerating system and measured up to 60 mins by HPLC-MS/MS analysis. It is filed as ADME, Microsome. Particulars: 1 h. Put shortly:
(§1)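 Compound pre-incubated 5 min at 37 °C with pooled liver microsomes in phosphate buffer, pH 7.4. NADPH-generating system then added; samples taken at 0, 15, 30, 45 and 60 min and quenched in acetonitrile/methanol. […] References: propranolol, imipramine, verapamil, terfenadine. Run in duplicate.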
On the technique in general: Liver microsomes are a subcellular fraction often used to study metabolism.

Data set [2] concerns the target T1, Peroxisome proliferator-activated receptor alpha (Homo sapiens) (UniProt Q07869).
T1 sequence (whole entry): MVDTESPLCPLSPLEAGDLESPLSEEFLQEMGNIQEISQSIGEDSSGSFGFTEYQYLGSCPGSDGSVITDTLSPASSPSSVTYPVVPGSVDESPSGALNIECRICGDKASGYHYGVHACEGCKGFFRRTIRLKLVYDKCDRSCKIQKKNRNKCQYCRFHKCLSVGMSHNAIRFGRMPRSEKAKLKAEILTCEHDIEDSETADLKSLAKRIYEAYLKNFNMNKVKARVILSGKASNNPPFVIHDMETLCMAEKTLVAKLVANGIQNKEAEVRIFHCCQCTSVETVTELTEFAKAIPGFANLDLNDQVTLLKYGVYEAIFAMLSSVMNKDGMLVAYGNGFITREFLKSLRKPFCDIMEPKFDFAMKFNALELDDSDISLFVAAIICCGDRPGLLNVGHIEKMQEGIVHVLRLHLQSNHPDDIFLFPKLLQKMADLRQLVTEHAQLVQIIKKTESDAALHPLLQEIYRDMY
Description: Binding affinity to His tagged PPARalpha LBD (unknown origin) expressed in Escherichia coli Rosetta (DE3) assessed as change in entropy at 25 degree C by isothermal titration calorimetry. For orientation: ITC needs no label: the signal is the heat of the interaction.

The target in data set [3] is T2, Peroxisome proliferator-activated receptor alpha (Homo sapiens, UniProt Q07869).
T2 sequence (Q07869 whole entry): T1 sequence (whole entry)

The target of data set [4] is T2, Peroxisome proliferator-activated receptor alpha. The experiment in a line: Binding affinity to PPARalpha in human MIO-M1 cells assessed as increase in thermal stability preincubated for 3 hrs followed by exposure to 45.5 degree C for 10 mins by CETSA. It is filed as cell-based. The method, boiled down:
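Human retinal Müller glial MIO-M1 cells grown in DMEM with 10% FBS. They were then heated at Tagg(75) for 10 min. Lysis used cold PBS with 0.1% Triton X-100 and protease inhibitors, and unstable protein was removed by centrifugation. Soluble PPARα was quantified by anti-PPARα immunoblot, normalized to loading control, and EC50 fitted. Single experiment, duplicate.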

In data set [5] the target is hERG (KCNH2) (Homo sapiens, UniProt Q12809). The experiment in a line: Inhibition of human ERG stably expressed in CHOK1 cells assessed as tail current amplitude at 10 uM incubated for 5 mins measured after deploarization to +20 mV for 2s followed by 1s pulse to -40 mV with holding potential of -80 mV by Qpatch clamp assay relative to control. The data set is classed as cell-based. Particulars: CHO-K1 cells stably expressing human ERG. Put shortly:
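Whole-cell automated patch clamp at room temperature on CHO-K1 cells stably carrying human hERG cDNA. Holding potential -80 mV; tail current evoked by 2 s step to +20 mV then 1 s to -40 mV.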

Data set [6] is described as follows: Stability in human pooled liver microsomes preincubated for 5 mins prior to addition of NADPH-regenerating system and measured up to 60 mins by HPLC-MS/MS analysis. The data set is classed as ADME, Microsome. The following applies: 1 h. Put shortly: as §1

Chain of hERG (KCNH2) (Q12809 whole entry): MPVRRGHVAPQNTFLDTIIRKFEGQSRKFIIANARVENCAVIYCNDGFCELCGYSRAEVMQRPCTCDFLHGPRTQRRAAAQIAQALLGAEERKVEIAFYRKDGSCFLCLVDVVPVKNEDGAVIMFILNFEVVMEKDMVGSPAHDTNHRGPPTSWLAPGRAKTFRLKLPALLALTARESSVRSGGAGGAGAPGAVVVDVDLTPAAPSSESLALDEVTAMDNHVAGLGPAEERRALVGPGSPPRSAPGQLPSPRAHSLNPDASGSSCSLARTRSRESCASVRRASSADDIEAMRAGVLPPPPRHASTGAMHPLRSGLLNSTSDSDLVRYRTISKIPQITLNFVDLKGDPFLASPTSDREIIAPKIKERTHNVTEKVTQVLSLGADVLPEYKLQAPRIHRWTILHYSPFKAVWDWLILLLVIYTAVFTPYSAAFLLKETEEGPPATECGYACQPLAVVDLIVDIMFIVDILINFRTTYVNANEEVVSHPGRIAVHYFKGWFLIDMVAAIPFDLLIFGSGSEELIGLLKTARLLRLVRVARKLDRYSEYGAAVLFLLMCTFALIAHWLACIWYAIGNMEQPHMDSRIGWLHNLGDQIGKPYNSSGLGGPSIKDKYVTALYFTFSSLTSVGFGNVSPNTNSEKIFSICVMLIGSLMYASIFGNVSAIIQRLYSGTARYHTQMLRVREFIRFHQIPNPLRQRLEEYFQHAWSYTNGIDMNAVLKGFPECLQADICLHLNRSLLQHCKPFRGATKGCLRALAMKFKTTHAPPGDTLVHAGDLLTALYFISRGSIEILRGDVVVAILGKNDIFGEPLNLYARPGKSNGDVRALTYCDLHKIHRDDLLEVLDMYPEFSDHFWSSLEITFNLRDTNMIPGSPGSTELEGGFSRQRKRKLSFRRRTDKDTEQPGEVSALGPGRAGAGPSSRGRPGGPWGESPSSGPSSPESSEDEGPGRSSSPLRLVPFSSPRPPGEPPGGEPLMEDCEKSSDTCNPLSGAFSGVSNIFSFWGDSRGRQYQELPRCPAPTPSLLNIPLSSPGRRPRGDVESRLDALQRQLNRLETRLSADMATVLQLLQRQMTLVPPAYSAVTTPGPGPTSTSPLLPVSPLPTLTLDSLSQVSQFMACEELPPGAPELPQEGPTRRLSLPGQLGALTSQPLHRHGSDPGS

With `Cc1cc(CNc2cccc(C(=O)O)c2)ccc1OCc1ccc(F)cc1`, the Stability result in data set [1] and in data set [6] was “Stable” each time. For the same compound, in data set [2], the -TdeltaS is -1.65 kcal/mol. For the same compound, the negative logarithm of the EC50 (pEC50) in data set [3] is 7.43; in data set [4], 7.03. For the same compound, the inhibition at 5 min, 10 µM in data set [5] was found to be 10%.

What is called pEC50 is the negative decadic logarithm of the EC50, by convention in mol/L. Broadly, the inhibition is the share of the control response that was lost under treatment.
